E-selectin induc: E-selectin induction on HUVECs; P16581; HUVEC E-selectin immunofluorescence imaging; normalized: neutral wells 0, TNF-alpha wells 100; activation, % at 7.58 µM; 0.37% of 260,000 active; AID 686992;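 active = mean E-selectin-positive cell signal at least 10% of the positive control, reached in at least 60% of replicates, without over 20% cell loss; inconclusive = no rule given, readout overlaps actives, possibly toxicity-flagged; inactive = the rest, including those meeting only one limit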
Target sequence (P16581 whole entry, looked up): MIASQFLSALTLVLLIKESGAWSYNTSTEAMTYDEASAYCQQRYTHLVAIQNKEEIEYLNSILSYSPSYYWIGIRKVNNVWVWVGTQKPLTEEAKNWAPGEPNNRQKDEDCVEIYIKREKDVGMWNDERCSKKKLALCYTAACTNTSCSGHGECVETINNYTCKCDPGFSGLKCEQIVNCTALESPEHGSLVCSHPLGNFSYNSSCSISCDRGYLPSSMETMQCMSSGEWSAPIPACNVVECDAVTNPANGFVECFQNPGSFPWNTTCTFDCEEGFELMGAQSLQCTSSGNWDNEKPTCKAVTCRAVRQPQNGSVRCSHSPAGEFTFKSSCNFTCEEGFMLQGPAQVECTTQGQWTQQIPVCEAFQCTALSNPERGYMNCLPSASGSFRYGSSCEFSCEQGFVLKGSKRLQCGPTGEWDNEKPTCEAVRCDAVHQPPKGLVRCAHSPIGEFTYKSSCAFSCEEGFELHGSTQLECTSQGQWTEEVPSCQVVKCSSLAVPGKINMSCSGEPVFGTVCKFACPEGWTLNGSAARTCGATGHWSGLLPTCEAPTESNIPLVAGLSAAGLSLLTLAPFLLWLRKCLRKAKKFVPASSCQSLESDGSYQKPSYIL
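Test system: HUVEC; input: 3,000 HUVEC/well; measured by: immunofluorescence imaging; read-out: % PE-positive cells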
Ecoli rRNA inh: selective bacterial rRNA inhibition in E. coli; 1.6% of 350,000 active; AID 720706; E. coli WT GFP vs humanized-ribosome RFP mutants, fluorescence, 24 h; hits give low values; DMSO median 0, no signal -100; GFP signal change (wild-type ribosome), % (test concentration not listed);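 active = significant combined selectivity score with lowered wild-type GFP, culture density cut under 30%, mutant RFP and density less affected; inactive = any of these conditions unmet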
EWS-Fli inh: EWS/Fli transcriptional activity inhibition; A673 NR0B1-luciferase reporter, viability-normalised; inhibition, % at 12.6 µM; 0.67% of 350,000 active; AID 651661;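 active = mean inhibition of at least 50% after viability correction, with every replicate also passing that limit; inconclusive = mean reaches 50% but only one of two replicates passes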;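 also: firefly luciferase signal divided by Alamar Blue viability fluorescence both relative to DMSO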
LGR2 antag: Drosophila LGR2 receptor signaling inhibition; HEK293 LGR2, CRE-luciferase, bursicon-stimulated, 4 h; inhibition, % at 9.99 µM; 0.35% of 380,000 active;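 active = drop in luminescence signal, shown as inhibition above about 50% in the replicate tests, limit read from the data, passing the limit was not always enough; inconclusive = probably only some replicates passing the limit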;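 also: agonist challenge used bursicon conditioned medium at about half maximal strength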
Numbers without * were called inactive. An excerpt weighted towards active compounds, which were near 2.4% of everything screened.

For CC=Cc1ccc2n(c1=O)C[C@H]1[C@H](CO)[C@@H](C(=O)N[C@H](C)c3ccccc3)[C@@H]2N1Cc1ccccc1 (mixture of isomers) the results were E-selectin induc 0, Ecoli rRNA inh -7, EWS-Fli inh -11 and LGR2 antag -5.
CO[C@H]1CN(C)C(=O)c2ccc(NC(=O)c3ccc(F)cc3)cc2OC[C@H](C)N(C(C)=O)C[C@@H]1C was read as E-selectin induc 0, Ecoli rRNA inh 0, EWS-Fli inh -12 and LGR2 antag 7.
`COc1ccccc1N1CCN(c2nc(C)cc(C)c2C#N)CC1` gave E-selectin induc 0, Ecoli rRNA inh -36, EWS-Fli inh 3 and LGR2 antag 0.
For CCCNC(=O)N1CC2(CN(CC3CCOCC3)C2)c2c(n(C)c3cc(OC)ccc23)[C@@H]1CO the results were E-selectin induc 1, Ecoli rRNA inh 3, EWS-Fli inh -7 and LGR2 antag 0.
`COCC#Cc1cnc2c(c1)C(=O)N([C@@H](C)CO)C[C@@H](C)[C@@H](CN(C)S(C)(=O)=O)O2` gave E-selectin induc 0, Ecoli rRNA inh -2, EWS-Fli inh -2 and LGR2 antag -10.
`CCCn1nnnc1NCc1ccc(Cl)cc1Cl` gave E-selectin induc 1, Ecoli rRNA inh -29*, EWS-Fli inh 7 and LGR2 antag -17.
For CO[C@H]1CN(C)C(=O)c2ccc(NS(=O)(=O)c3ccc(-c4ccccc4)cc3)cc2OC[C@@H](C)NC[C@@H]1C the results were E-selectin induc 0, Ecoli rRNA inh -1 and LGR2 antag 3.
`CCCCOc1ccc(-c2cnc3ccccc3n2)cc1` gave LGR2 antag 70*.
Screening CO[C@H]1CN(C)C(=O)c2cc(NC(=O)C3CCCC3)ccc2OC[C@@H](C)NC[C@@H]1C returned E-selectin induc 0, Ecoli rRNA inh 2, EWS-Fli inh -4 and LGR2 antag -15.
Screening COc1ccc2c3c([nH]c2c1)[C@H](CO)N(C)CC31CN(C(=O)c2cccnc2)C1 returned E-selectin induc 0, Ecoli rRNA inh 3, EWS-Fli inh -17 and LGR2 antag 2.
C[C@@H]1CN([C@H](C)CO)C(=O)c2cccc(NC(=O)Nc3ccc(F)cc3)c2O[C@@H]1CN(C)S(=O)(=O)c1cn(C)cn1 was read as E-selectin induc 80*, Ecoli rRNA inh -3, EWS-Fli inh -1 and LGR2 antag 0.
O=C(C[C@@H]1CC[C@@H](NC(=O)Nc2ccccc2)[C@@H](CO)O1)NCc1cccc(F)c1 was read as E-selectin induc 1, Ecoli rRNA inh -1, EWS-Fli inh 1 and LGR2 antag -24.
Cc1ccc(CCSc2ccc(F)cc2)cn1 was read as E-selectin induc 0, Ecoli rRNA inh -22*, EWS-Fli inh -31 and LGR2 antag -25.
CNC(=S)NNC(=O)CSCc1c(Cl)cccc1Cl was read as E-selectin induc 0, Ecoli rRNA inh -21*, EWS-Fli inh -2 and LGR2 antag -12.
Screening CCCC(=O)N1CCCC(c2cc(C(=O)Nc3ccccc3)no2)C1 (stereo unspecified) returned E-selectin induc 0, Ecoli rRNA inh 8, EWS-Fli inh 14 and LGR2 antag 82*.
For O=C(NOCc1ccccc1)c1coc(-c2ccccc2)n1 the results were E-selectin induc 0, Ecoli rRNA inh -26*, EWS-Fli inh -4 and LGR2 antag -44.
For CCN(CC(=O)NC(=O)NCc1ccco1)Cc1ccccc1 the results were Ecoli rRNA inh 3, EWS-Fli inh -3 and LGR2 antag 10.
For C[C@H]1CN([C@@H](C)CO)C(=O)c2cccc(NC(=O)c3ccc(-c4nccs4)cc3)c2O[C@@H]1CN(C)C(=O)NC1CCCCC1 the results were E-selectin induc -4, Ecoli rRNA inh -2, EWS-Fli inh 0 and LGR2 antag -1.
CC(=O)C[C@@H]1OC[C@H](Cc2ccccc2)N1S(=O)(=O)c1ccc(C)cc1 was read as E-selectin induc 0, Ecoli rRNA inh -28*, EWS-Fli inh -8 and LGR2 antag -13.
`COc1cccc(NC(=O)c2nn(C)c(C(=O)Nc3cccc(OC)c3)c2[N+](=O)[O-])c1` gave E-selectin induc 0, Ecoli rRNA inh -40*, EWS-Fli inh 3 and LGR2 antag 6.
For CNC[C@@H](Cc1ccccc1)NC[C@@H](CC1CCCCC1)NCCCc1ccccc1 the results were E-selectin induc 0, Ecoli rRNA inh -54, EWS-Fli inh 44 and LGR2 antag 102*.
Screening Oc1ccc(Br)cc1CNc1cccc2cccnc12 returned E-selectin induc 0, Ecoli rRNA inh -42, EWS-Fli inh 6 and LGR2 antag 0.
For COc1ccccc1CNC(=O)C[C@@H]1CC[C@@H]2[C@H](COC[C@@H](O)CN2C(=O)Nc2ccc(C(F)(F)F)cc2)O1 the results were E-selectin induc 0, Ecoli rRNA inh -57, EWS-Fli inh 9 and LGR2 antag -1.
For CC1(C)CC(N2CCCCC2)=CC(=[N+]2CCCCC2)C1 the results were E-selectin induc -2, Ecoli rRNA inh -37*, EWS-Fli inh 20 and LGR2 antag 9.
Screening COC(=O)c1ccc(C(=O)NC2CCCc3c2cnn3-c2cc(F)cc(F)c2)nc1 (stereo unspecified) returned Ecoli rRNA inh -6, EWS-Fli inh 53* and LGR2 antag -3.
`C/C=C/c1cnc2c(c1)C(=O)N([C@@H](C)CO)C[C@@H](C)[C@H](CN(C)Cc1ccc(F)cc1)O2` gave E-selectin induc 0, Ecoli rRNA inh 2, EWS-Fli inh 1 and LGR2 antag -23.
Cc1c(C(=O)OCC(=O)N(C)c2ccccc2)oc2ccccc12 was read as E-selectin induc 1, Ecoli rRNA inh -28*, EWS-Fli inh -44 and LGR2 antag -13.
For Cn1c(N)c(C(=O)COC(=O)/C=C/c2ccccc2)c(=O)n(C)c1=O the results were E-selectin induc 0, Ecoli rRNA inh -20*, EWS-Fli inh 0 and LGR2 antag 3.
`Cc1cc(C(=O)COc2cc(F)ccc2[N+](=O)[O-])c(C)n1C1CC1` gave Ecoli rRNA inh -29*, EWS-Fli inh -8 and LGR2 antag 4.
`COc1cc(-c2nc3n(n2)C(c2ccc(F)cc2)C2=C(CCCC2=O)N3)cc(OC)c1OC` (stereo unspecified) gave Ecoli rRNA inh -27* and LGR2 antag -4.
For CCCCNC(=S)N1CCN(c2ccc(C(C)=O)cc2)CC1 the results were E-selectin induc 2, Ecoli rRNA inh -22*, EWS-Fli inh 2 and LGR2 antag -8.
C[C@H]1CN([C@@H](C)CO)C(=O)c2cc(NC(=O)CCN3CCOCC3)ccc2O[C@H]1CN(C)Cc1ccc(C(F)(F)F)cc1 was read as E-selectin induc 4, Ecoli rRNA inh -2 and LGR2 antag 6.
For Cc1ccc2nc(-c3cccc(S(=O)(=O)N4CCCC4)c3)cn2c1 the results were E-selectin induc 0, Ecoli rRNA inh -1 and LGR2 antag 0.
For CCCc1cc(C(=O)NNC(=S)Nc2cccc(C)c2)cs1 the results were LGR2 antag -40.
`CCc1ccccc1NC(=S)NCC1CCN(c2ccc(OC)cc2)C1` (stereo unspecified) gave E-selectin induc 2, Ecoli rRNA inh -18*, EWS-Fli inh 8 and LGR2 antag 8.

Assay outcomes: PubChem BioAssay, Broad Institute
